How the values were obtained:
[1] = Drug level in rat brain assessed as unchanged drug level at >1.39 Ci/umol, iv after 60 mins; type: ADME, organism-based; settings: read-out: Drug uptake
[2] = Stability in rhesus monkey plasma assessed as unchanged drug level after 45 mins by HPLC; type: ADME, cell-free, Macaca mulatta; settings: read-out: Stability
Procedure, shortened: (§1)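 Radioligand incubated for at least 45 min at room temperature in monkey whole blood or plasma. Sample mixed with acetonitrile and centrifuged; supernatant analysed by reverse-phase radio-HPLC.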

Brain [3] = assay: Drug level in rhesus monkey brain assessed as standard uptake value in choroid plexus of fourth ventricle at 2.76 to 5.8 mCi, iv; type: ADME, organism-based, Macaca mulatta; settings: in vivo
Procedure, shortened: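 Male rhesus monkeys (11–15 kg) anaesthetised with ketamine, then 1.6% isoflurane. Bolus i.v. radioligand (2.76–5.80 mCi; 0.068–0.276 μg/kg) given; PET for up to 300 min, co-registered with T1 MRI. Regional radioactivity expressed as %SUV; n = 4.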

[4] = Stability in rat plasma at 3.78 ug/kg, iv after 10.9 mins; type: ADME, organism-based; settings: 0.00378 mg/kg, read-out: Stability
[5] = Stability in rhesus monkey whole blood assessed as unchanged drug level after 45 mins by HPLC; type: ADME, tissue-based, Macaca mulatta; settings: read-out: Stability; procedure, shortened: as §1
[6] = Stability in rat brain assessed as unchanged drug level at 2 uCi upto 60 mins; type: ADME, tissue-based; settings: read-out: Stability
[7] = Stability in rat plasma at 3.78 ug/kg, iv after 94.3 mins; type: ADME, organism-based; settings: 0.00378 mg/kg, read-out: Stability
Plasma [8] = assay: Drug distribution in monkey plasma; type: ADME, cell-free, Macaca mulatta; settings: rhesus monkey
Procedure, shortened: (§2)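 Radioligand incubated in vitro with monkey whole blood, then centrifuged; radioactivity counted in the plasma and cell fractions; n = 4.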

Brain [9] = assay: Stability in rat brain assessed as drug recovery into acetonitrile analytes at 3.78 ug/kg, iv; type: ADME, organism-based; settings: in vivo, 0.00378 mg/kg
Plasma [10] = assay: Drug level in rat plasma assessed as unchanged drug level at >1.39 Ci/umol, iv after 60 mins; type: ADME, organism-based; settings: in vivo, 1 h
[11] = Drug level in rat urine assessed as unchanged drug level at >1.39 Ci/umol, iv after 60 mins; type: ADME, organism-based; settings: in vivo, 1 h
Blood [12] = assay: Drug level in monkey blood assessed as drug distribution in cellular compartment; type: ADME, tissue-based, Macaca mulatta; settings: rhesus monkey; procedure, shortened: as §2
Plasma [13] = assay: Fraction unbound in human plasma; type: ADME, cell-free
Procedure, shortened: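 Radioligand added to pooled human plasma and ultrafiltered at 5000g through Centrifree units; all filter-unit components counted for radioactivity to give the free fraction; n = 3.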

[14] = Drug level in rat plasma assessed as drug recovery into acetonitrile analytes at >1.39 Ci/umol, iv after 60 mins; type: ADME, organism-based; settings: read-out: Drug uptake
[15] = Stability in sodium phosphate buffer at pH 7.4 after 2 hrs by HPLC; type: physicochemical; settings: pH 7.4, 2 h
Procedure, shortened: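 Radioligand held in sodium phosphate buffer (0.15 M, pH 7.4) for 2 h at room temperature; analysed by HPLC.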

Plasma [16] = assay: Stability in rat plasma assessed as drug recovery into acetonitrile analytes at 3.78 ug/kg, iv; settings: 0.00378 mg/kg
[17] = Drug level in rat urine assessed as drug recovery into acetonitrile analytes at >1.39 Ci/umol, iv after 60 mins; type: ADME, organism-based; settings: read-out: Drug uptake
[18] = Stability in rat plasma assessed as drug recovery at 1.36 Ci/umol, iv after 30 mins; type: ADME, organism-based; settings: read-out: Stability
Procedure, shortened: (§3)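 Isoflurane-anaesthetised rat at 37 °C given no-carrier-added radioligand i.v. (mass dose 0.85 μg/kg); sacrifice at 30 min. Plasma and brain homogenate (saline plus acetonitrile) extracted into acetonitrile; supernatants analysed by reverse-phase radio-HPLC (C18, MeOH/H2O/Et3N 75:25:0.1); recovery of radioactivity and parent fraction measured.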

[19] = Drug level in rat brain assessed as drug recovery into acetonitrile analytes at >1.39 Ci/umol, iv after 60 mins; type: ADME, organism-based; settings: read-out: Drug uptake
[20] = Stability in rat plasma at 3.78 ug/kg, iv after 7.3 mins; type: ADME, organism-based; settings: 0.00378 mg/kg, read-out: Stability
[21] = Stability in rat brain at 3.78 ug/kg, iv after 95 mins; type: ADME, organism-based; settings: 0.00378 mg/kg, read-out: Stability
[22] = Stability in rat brain assessed as drug recovery at 1.36 Ci/umol, iv after 30 mins; type: ADME, organism-based; settings: read-out: Stability; procedure, shortened: as §3
Brain [23] = assay: Stability in rat brain assessed as conversion into polar radiometabolites at 10 uCi after 30 mins; type: ADME, tissue-based; settings: 0.5 h
Procedure, shortened: (§4)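 Radioligand incubated for 30 min with rat brain homogenate or rat whole blood; conversion to polar species eluting at the solvent front measured by reverse-phase radio-HPLC.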

[24] = Stability in rat whole blood assessed as conversion into polar radiometabolites at 10 uCi after 30 mins; type: ADME, tissue-based; settings: 0.5 h; procedure, shortened: as §4
Blood [25] = assay: Drug level in rat blood assessed as standard uptake value at 74.6 uCi, iv after 30 mins; type: ADME, organism-based; settings: in vivo, 0.5 h
Brain [26] = assay: Drug level in rat brain assessed as standard uptake value at 74.6 uCi, iv after 30 mins; type: ADME, organism-based; settings: in vivo, 0.5 h
Plasma [27] = assay: Drug level in rat plasma assessed as standard uptake value at 74.6 uCi, iv after 30 mins; type: ADME, organism-based; settings: in vivo, 0.5 h
Plasma [28] = assay: Drug level in rat plasma assessed generation of polar radiometabolites as at 74.6 uCi, iv after 30 mins; type: ADME, organism-based; settings: in vivo, 0.5 h
Brain [29] = assay: Drug level in rat brain assessed generation of polar radiometabolites as at 74.6 uCi, iv after 30 mins; type: ADME, organism-based; settings: in vivo, 0.5 h
Translocator protein [30] = biological target: Translocator protein (Homo sapiens, UniProt P30536); assay: Displacement of [3H]PK11195 from human PBR receptor
Procedure, shortened: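 Competition binding against [3H]PK 11195 in human brain tissue (mitochondrial fraction of brain homogenate). The tissue came from the NIMH Clinical Brain Disorders Branch. Affinity is expressed as Ki.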

Translocator protein [31] = biological target: Translocator protein (Rattus norvegicus, UniProt P16257); assay: Displacement of [3H]PK11195 from rat PBR receptor
[32] = Displacement of [3H]PK11195 from monkey PBR receptor; set-up: species or system Macaca mulatta
[33] = Distribution coefficient, log D at pH 7.4; type: physicochemical; settings: octanol/water
Procedure, shortened: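 Radioligand partitioned between n-octanol and sodium phosphate buffer (0.15 M, pH 7.4); LogD taken as log of the distribution coefficient; n = 6.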

Chain of Translocator protein (Homo sapiens, UniProt P30536) (P30536 whole entry): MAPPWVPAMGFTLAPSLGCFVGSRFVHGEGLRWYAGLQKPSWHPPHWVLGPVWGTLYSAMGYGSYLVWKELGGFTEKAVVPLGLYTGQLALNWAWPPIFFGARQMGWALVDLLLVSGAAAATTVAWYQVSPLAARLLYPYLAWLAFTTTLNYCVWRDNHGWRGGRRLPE
Chain of Translocator protein (Rattus norvegicus, UniProt P16257) (P16257 whole entry, looked up): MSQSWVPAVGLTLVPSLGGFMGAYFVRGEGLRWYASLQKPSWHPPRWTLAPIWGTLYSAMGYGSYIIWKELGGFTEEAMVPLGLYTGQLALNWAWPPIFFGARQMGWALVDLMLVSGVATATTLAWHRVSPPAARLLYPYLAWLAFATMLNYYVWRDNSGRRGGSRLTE

Question: Which remaining at 1 h [1] does the source give for `COc1ccc(OC)c(CN(C(=O)C[18F])c2ccccc2Oc2ccccc2)c1` here?
Answer: 32.6%

Question: What about the remaining at 0.75 h [2] of the same molecule?
Answer: 97.2%

Question: What about the Activity (Brain [3]) of the same molecule?
Answer: 350%

Question: What about the remaining at 0.181667 h [4] of the same molecule?
Answer: 37.6%

Question: And the remaining at 0.75 h [5]?
Answer: 95.5%

Question: What about the remaining at 1 h [6] of the same molecule?
Answer: > 99.2%

Question: What about the remaining at 1.57167 h [7] of the same molecule?
Answer: 5.7%

Question: What about the Drug uptake (Plasma [8]) of the same molecule?
Answer: 6.6%

Question: And the Stability (Brain [9])?
Answer: 81.8%

Question: What about the Drug uptake (Plasma [10]) of the same molecule?
Answer: 14.2%

Question: What about the Drug uptake [11] of the same molecule?
Answer: 0.2%

Question: What about the Drug uptake (Blood [12]) of the same molecule?
Answer: 93.4%

Question: What about the Fu (Plasma [13]) of the same molecule?
Answer: 0.7%

Question: What about the recovery at 1 h [14] of the same molecule?
Answer: 93.2%

Question: What about the Stability [15] of the same molecule?
Answer: Stable

Question: What about the Stability (Plasma [16]) of the same molecule?
Answer: 93%

Question: And the recovery at 1 h [17]?
Answer: 80.3%

Question: What about the remaining at 0.5 h [18] of the same molecule?
Answer: 92.7%

Question: And the recovery at 1 h [19]?
Answer: 91%

Question: What about the remaining at 0.121667 h [20] of the same molecule?
Answer: 44.6%

Question: What about the remaining at 95 min [21] of the same molecule?
Answer: 39.2%

Question: What about the remaining at 0.5 h [22] of the same molecule?
Answer: 85.1%

Question: Which results are given for `O=C(C[18F])Nc1ccccc1Oc1ccccc1`?
Answer: Stability (Brain [23]): > 99.9%; Stability [24]: > 99.9%; Drug uptake (Blood [25]): 196%; Drug uptake (Brain [26]): 120%; Drug uptake (Plasma [27]): 226%; Activity (Plasma [28]): > 99%; Activity (Brain [29]): > 99%

Question: For `COc1ccc(OC)c(CN(C(C)=O)c2cc(F)ccc2Oc2ccccc2)c1`, which Ki (Translocator protein [30]) is on record?
Answer: 0.242 nM

Question: What about the Ki (Translocator protein [31]) of the same molecule?
Answer: 0.0726 nM

Question: What does the source list for `COc1ccc(OC)c(CN(C(=O)CF)c2ccccc2Oc2ccccc2)c1`?
Answer: Ki [32]: 0.318 nM; logD [33]: 4.05; Ki (Translocator protein [30]): 0.997 nM; Ki (Translocator protein [31]): 0.18 nM
